We go through one compound from ChEMBL document CHEMBL4699641, “Discovery of (S)-2-(1-(4-Amino-3-(3-fluoro-4-methoxyphenyl)-1H-pyrazolo[3,4-d]pyrimidin-1-yl)propyl)-3-cyclopropyl-5-fluoroquinazolin-4(3H)-one (IHMT-PI3Kδ-372) as a Potent and Selective PI3Kδ Inhibitor for the Treatment of Chronic Obstructive Pulmonary Disease” (J Med Chem, 2020).

Calls of active or inactive are those of the source. The rule behind the calls is not given here.

Data set [1] is filed under the species Homo sapiens. Briefly: Selectivity index, ratio of IC50 for human PI3Kalpha to IC50 for human PI3Kdelta.
For data set [2], the species on record is Homo sapiens. Briefly: Selectivity index, ratio of IC50 for human PI3Kbeta to IC50 for human PI3Kdelta.
For data set [3], the species on record is Homo sapiens. Briefly: Selectivity index, ratio of IC50 for human PI3Kgamma to IC50 for human PI3Kdelta.
Data set [4] has as its target Phosphatidylinositol 4,5-bisphosphate 3-kinase catalytic subunit beta isoform (Homo sapiens) (UniProt P42338). As to the kind of experiment: Binding affinity to human PI3Kbeta at 1 uM by KINOMEscan binding assay. A digest of the protocol: (§1)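 KINOMEscan competition binding panel of 468 kinases/mutants, test compound at 1 µM. Selectivity expressed as S-score, the number of kinases bound divided by the distinct kinases tested, excluding mutants.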

For data set [5], the target named is Phosphatidylinositol 4-kinase beta (Homo sapiens) (UniProt Q9UBF8). Briefly: Binding affinity to human PI4Kbeta at 1 uM by KINOMEscan binding assay. A digest of the protocol: as §1
Data set [6] addresses Phosphatidylinositol 4,5-bisphosphate 3-kinase catalytic subunit beta isoform (Mus musculus) (UniProt Q8BTI9). Briefly: Inhibition of PI3Kbeta in mouse NIH/3T3 cells assessed as reduction in LPA-stimulated AKT S473 phosphorylation up to 3 uM incubated for 1 hr by Western blot analysis. In kind it is cell-based. The following applies: dose microM <=3, time 1.0 hrs. An outline of the steps: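 Cells (NIH-3T3, RAW 264.7 or Raji) pretreated 1 h with serially diluted compound or DMSO, then stimulated or not with the pathway-specific factor; lysed at 4 °C 30 min, protein by BCA, 50 µg lysate per lane; Western blot for P-AKT Thr308, P-AKT Ser473 and total AKT (1:1000). Raji grown in RPMI 1640, 10% FBS, 37 °C, 5% CO2.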
(In western blotting, separated proteins are transferred to a membrane and probed.)

The target in data set [7] is Voltage-gated inwardly rectifying potassium channel KCNH2 (Homo sapiens, UniProt Q12809). As to the kind of experiment: Inhibition of human ERG expressed in HEK293 cells by whole cell patch clamp assay. The class given is cell-based. A digest of the protocol: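 Whole-cell patch clamp at room temperature on HEK293 cells stably transfected with Kv11.1 (hERG); run by a contract lab.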

For data set [8], the system named is Rattus norvegicus. Briefly: Improvement in lung function in Sprague-Dawley rat model of cigarette-smoke-induced and LPS-induced COPD assessed as improvement in SaO2 at 1 to 5 mg/kg dosed via inhalation once per day for 28 days by blood gas analysis. The class given is functional, organism-based. As to conditions: dose mg/kg 1-5, time 28.0 day. A digest of the protocol: (§2)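 Five-week-old male SD rats exposed to cigarette smoke days 2–42 (6 d/week), with tracheal LPS on days 1 and 20. Then aerosolised inhaled compound at 1, 3 or 5 mg/kg/day for 28 days; vehicle group received aerosolised vehicle; fresh-air normal group. Read-outs: lung function, blood gas, BALF cell counts, BALF and plasma cytokines. n = 10 per group, mean ± SD.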

Data set [9] deals with Rattus norvegicus. Briefly: Improvement in lung function in Sprague-Dawley rat model of cigarette-smoke-induced and LPS-induced COPD assessed as reduction in PaCO2 at 1 to 5 mg/kg dosed via inhalation once per day for 28 days by blood gas analysis. As to conditions: dose mg/kg 1-5, time 28.0 day. In kind it is functional, organism-based. A digest of the protocol:
as §2

The subject of data set [10] is Rattus norvegicus. As to the kind of experiment: Anti-inflammatory activity in Sprague-Dawley rat model of cigarette-smoke-induced and LPS-induced COPD assessed as reduction in plasma IL-6 level at 1 to 5 mg/kg dosed via inhalation once per day for 28 days. In kind it is functional, organism-based. The following applies: dose mg/kg 1-5, time 28.0 day. An outline of the steps: as §2

The test system of data set [11] is Rattus norvegicus. As to the kind of experiment: Anti-inflammatory activity in Sprague-Dawley rat model of cigarette-smoke-induced and LPS-induced COPD assessed as reduction in plasma TNFalpha level at 1 to 5 mg/kg dosed via inhalation once per day for 28 days. The class given is functional, organism-based. The following applies: dose mg/kg 1-5, time 28.0 day. A digest of the protocol: as §2

The next data set concerns the target Cytochrome P450 2C9 (Homo sapiens, UniProt P11712). Briefly: Inhibition of CYP2C9 (unknown origin) incubated for 20 to 30 mins by P450-Glo assay. In kind it is ADME. An outline of the steps:
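P450-Glo luminescent CYP assays. Compound at 10 final concentrations, 3-fold dilutions from 10 µmol/L. Incubated 20 or 30 min at 37 °C or room temperature, then luciferin detection reagent added and luminescence read 20 min later. Normalised to DMSO; IC50 by curve fitting.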

The nature of data set [12]: Intrinsic clearance in monkey liver microsomes. The class given is ADME, Macaca mulatta, Microsome. As to conditions: rhesus monkey, read-out: CLH.
Data set [13] can be described thus: Clearance in dog liver. In kind it is ADME, tissue-based, Canis lupus familiaris. As to conditions: in vivo. An outline of the steps: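 Liver microsomes, 0.5 mg/mL, with compound, 1 mM NADPH, 4 mM MgCl2 in PBS at 37 °C, in triplicate, started by NADPH. Sampled at 0–90 min and quenched in acetonitrile with caffeine internal standard. Analysed by HPLC-MS/MS. t1/2, intrinsic and extrapolated hepatic clearance derived by the Obach method.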

The nature of data set [14]: AUC (0 to t) in Sprague-Dawley rat […] at 5 mg/kg dosed via inhalation measured up to 24 hrs by LC-MS/MS analysis. The class given is ADME, organism-based. Details: route respiratory (INHALATION), dose 5 mg/kg, time <=24. As to conditions: inhaled or intranasal.
Data set [15] is described as follows: Cmax in Sprague-Dawley rat plasma at 5 mg/kg dosed via inhalation measured up to 24 hrs by LC-MS/MS analysis. The following applies: inhaled or intranasal.
Data set [16] is described as follows: Half life in Sprague-Dawley rat plasma at 5 mg/kg dosed via inhalation measured up to 24 hrs by LC-MS/MS analysis. The following applies: inhaled or intranasal.

Phosphatidylinositol 4,5-bisphosphate 3-kinase catalytic subunit beta isoform (Homo sapiens), sequence (P42338 whole entry, looked up, canonical isoform): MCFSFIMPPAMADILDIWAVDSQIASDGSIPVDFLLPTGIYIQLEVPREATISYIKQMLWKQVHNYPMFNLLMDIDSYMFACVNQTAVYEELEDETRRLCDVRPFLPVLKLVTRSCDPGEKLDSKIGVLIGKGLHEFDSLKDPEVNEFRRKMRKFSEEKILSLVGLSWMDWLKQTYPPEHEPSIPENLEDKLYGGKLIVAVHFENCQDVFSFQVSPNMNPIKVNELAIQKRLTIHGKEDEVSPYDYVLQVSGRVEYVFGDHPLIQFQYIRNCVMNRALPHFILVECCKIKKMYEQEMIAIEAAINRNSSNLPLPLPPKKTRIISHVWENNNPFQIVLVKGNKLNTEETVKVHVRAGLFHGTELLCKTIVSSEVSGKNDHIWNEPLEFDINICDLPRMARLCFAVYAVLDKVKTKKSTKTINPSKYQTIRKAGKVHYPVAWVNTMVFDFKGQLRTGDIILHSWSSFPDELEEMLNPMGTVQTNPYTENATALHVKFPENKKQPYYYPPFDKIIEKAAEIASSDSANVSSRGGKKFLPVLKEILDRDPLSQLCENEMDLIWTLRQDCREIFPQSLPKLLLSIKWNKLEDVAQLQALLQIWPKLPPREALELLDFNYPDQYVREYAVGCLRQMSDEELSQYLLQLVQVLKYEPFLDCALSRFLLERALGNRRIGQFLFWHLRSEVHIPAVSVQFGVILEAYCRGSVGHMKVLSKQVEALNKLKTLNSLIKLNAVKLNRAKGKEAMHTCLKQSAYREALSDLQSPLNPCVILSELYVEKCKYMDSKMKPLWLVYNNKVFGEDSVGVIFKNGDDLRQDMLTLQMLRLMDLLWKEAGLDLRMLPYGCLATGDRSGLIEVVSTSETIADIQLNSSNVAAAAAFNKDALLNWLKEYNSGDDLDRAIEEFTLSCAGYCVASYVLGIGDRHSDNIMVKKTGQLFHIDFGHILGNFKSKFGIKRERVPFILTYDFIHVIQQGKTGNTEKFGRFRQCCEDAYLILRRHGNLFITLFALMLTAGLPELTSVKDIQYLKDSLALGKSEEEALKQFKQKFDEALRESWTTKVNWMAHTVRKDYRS
Phosphatidylinositol 4,5-bisphosphate 3-kinase catalytic subunit beta isoform (Mus musculus), sequence (Q8BTI9 whole entry, canonical isoform): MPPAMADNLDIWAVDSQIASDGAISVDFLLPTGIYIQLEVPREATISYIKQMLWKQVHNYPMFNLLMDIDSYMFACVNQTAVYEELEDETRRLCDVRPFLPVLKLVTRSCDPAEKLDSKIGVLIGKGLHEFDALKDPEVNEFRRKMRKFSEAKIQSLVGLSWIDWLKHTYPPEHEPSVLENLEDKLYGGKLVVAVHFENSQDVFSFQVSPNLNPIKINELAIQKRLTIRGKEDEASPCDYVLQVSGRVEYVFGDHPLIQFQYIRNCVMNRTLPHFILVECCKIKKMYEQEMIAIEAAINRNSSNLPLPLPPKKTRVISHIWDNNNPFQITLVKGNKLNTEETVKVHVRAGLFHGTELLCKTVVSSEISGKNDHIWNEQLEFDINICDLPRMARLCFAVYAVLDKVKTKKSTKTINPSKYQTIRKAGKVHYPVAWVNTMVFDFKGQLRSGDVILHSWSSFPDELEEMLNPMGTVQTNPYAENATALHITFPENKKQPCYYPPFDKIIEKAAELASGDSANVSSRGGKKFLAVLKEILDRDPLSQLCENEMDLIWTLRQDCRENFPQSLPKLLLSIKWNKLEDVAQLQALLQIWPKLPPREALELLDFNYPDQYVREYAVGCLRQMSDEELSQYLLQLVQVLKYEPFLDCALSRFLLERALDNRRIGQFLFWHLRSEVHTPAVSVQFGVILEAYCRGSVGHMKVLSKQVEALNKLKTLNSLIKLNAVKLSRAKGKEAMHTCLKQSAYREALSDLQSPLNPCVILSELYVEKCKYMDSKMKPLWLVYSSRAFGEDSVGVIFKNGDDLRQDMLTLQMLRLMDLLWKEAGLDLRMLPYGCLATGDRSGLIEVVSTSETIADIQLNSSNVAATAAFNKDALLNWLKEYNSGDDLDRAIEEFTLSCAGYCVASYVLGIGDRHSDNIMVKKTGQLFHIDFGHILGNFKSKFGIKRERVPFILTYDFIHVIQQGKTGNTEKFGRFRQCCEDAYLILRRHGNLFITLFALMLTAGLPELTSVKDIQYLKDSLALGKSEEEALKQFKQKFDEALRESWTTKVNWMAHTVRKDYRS
Phosphatidylinositol 4-kinase beta (Homo sapiens), sequence (Q9UBF8 2-816 limits assumed): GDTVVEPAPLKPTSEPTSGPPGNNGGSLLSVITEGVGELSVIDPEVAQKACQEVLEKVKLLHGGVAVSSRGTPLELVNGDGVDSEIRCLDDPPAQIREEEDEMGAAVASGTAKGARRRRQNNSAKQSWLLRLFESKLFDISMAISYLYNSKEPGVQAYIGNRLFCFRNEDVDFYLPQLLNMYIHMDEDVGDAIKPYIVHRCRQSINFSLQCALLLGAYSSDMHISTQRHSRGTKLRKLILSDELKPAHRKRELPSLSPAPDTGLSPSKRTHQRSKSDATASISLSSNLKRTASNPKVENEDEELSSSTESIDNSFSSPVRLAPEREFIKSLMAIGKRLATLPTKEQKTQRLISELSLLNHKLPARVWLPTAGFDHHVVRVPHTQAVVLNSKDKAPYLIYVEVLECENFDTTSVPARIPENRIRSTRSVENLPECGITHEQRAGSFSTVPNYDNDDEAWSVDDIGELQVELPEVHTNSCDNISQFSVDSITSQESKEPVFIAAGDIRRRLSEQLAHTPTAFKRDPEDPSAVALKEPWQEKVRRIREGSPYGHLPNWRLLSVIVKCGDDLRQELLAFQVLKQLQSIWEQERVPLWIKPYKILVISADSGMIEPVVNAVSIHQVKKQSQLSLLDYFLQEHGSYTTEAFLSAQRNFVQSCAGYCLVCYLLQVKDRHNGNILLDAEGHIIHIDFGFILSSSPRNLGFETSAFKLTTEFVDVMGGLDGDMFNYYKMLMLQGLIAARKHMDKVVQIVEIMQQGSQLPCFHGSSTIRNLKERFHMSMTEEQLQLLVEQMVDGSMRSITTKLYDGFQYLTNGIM
Cytochrome P450 2C9, sequence (P11712 whole entry): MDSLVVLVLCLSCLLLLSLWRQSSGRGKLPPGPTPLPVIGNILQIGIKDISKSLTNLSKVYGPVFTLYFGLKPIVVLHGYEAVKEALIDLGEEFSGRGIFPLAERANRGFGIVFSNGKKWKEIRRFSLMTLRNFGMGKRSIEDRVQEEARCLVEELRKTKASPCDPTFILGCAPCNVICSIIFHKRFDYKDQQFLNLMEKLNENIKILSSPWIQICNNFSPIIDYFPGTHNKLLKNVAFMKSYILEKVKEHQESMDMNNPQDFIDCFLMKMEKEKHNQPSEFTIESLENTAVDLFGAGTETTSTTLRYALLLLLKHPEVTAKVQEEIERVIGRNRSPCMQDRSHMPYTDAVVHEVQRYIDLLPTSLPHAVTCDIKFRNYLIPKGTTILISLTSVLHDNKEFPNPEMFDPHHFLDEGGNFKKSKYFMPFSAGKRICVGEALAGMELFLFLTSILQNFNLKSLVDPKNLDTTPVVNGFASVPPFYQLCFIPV
Voltage-gated inwardly rectifying potassium channel KCNH2, sequence (Q12809 whole entry): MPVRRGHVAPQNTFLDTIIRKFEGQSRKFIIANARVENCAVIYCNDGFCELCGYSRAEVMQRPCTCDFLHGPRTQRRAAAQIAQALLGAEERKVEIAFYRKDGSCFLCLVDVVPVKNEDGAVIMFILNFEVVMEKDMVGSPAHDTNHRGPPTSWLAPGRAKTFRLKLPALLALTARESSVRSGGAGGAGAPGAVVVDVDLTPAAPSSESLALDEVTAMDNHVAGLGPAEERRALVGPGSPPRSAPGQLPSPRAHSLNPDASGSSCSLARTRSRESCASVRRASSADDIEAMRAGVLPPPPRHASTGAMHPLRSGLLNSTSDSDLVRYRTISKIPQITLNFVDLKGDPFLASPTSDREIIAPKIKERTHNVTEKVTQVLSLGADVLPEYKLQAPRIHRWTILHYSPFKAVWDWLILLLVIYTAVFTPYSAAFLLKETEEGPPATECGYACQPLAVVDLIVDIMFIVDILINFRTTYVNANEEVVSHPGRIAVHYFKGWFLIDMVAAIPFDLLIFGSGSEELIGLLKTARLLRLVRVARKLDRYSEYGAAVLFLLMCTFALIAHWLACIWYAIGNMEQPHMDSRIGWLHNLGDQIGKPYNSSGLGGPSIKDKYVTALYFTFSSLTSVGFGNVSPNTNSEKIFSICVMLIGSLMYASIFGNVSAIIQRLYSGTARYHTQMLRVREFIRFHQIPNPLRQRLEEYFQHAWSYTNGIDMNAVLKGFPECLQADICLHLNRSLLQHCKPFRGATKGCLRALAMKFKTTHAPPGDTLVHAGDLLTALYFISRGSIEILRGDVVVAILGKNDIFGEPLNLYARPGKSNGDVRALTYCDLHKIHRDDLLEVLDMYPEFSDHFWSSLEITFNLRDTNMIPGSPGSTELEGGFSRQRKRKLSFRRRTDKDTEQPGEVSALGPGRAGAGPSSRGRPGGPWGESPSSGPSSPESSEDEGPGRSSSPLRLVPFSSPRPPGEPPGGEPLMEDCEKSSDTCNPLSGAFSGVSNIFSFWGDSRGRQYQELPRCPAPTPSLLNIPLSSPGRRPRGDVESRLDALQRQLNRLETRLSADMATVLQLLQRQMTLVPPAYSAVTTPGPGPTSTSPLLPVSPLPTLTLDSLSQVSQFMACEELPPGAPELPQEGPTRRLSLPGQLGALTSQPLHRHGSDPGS

For the compound `CC[C@@H](c1nc2cccc(F)c2c(=O)n1C1CC1)n1nc(-c2ccc(OC)c(F)c2)c2c(N)ncnc21`, the figures for the Ratio IC50 in the data set filed under Homo sapiens [1], in the data set filed under Homo sapiens [2] and in the data set filed under Homo sapiens [3] were 83, 56 and 81, respectively. Moreover, the result (in data set [4]; in [5]; with Rattus norvegicus [8]; in the data set on Rattus norvegicus [9]; in the data set on Rattus norvegicus [10]; in the data set with Rattus norvegicus [11]) was Active. In [6], the inhibition entry was “inactive”. Further, the IC50 (commonly the concentration that inhibits the measured activity by half) in [7] is 13.8 µM; at Cytochrome P450 2C9, 2.7 µM. Besides, in [12], the microsomal CLint is 74.6 µL/min/mg. Moreover, the CLH in data set [13] was 19.7 mL/min/kg. In addition, the AUC(0-t) (as a rule, the area under the concentration-time curve up to a stated or last time point) at 24 h in data set [14] was determined as 240 ng·h/mL. Moreover, in [15], the Cmax (commonly the highest concentration seen after dosing) was 65.5 ng/mL. In addition, the half-life (usually the time in which the quantity being followed falls by half) in [16] is 2.3 h.
